Columns and labels:
[1] = molecular target: T1, C-X-C chemokine receptor type 2 (Homo sapiens, UniProt P25025); assay: Concentration required to inhibit [125I]IL-8 binding towards C-X-C chemokine receptor type 2 of human expressed in CHO cells; format: cell-based
T1 sequence (P25025 whole entry): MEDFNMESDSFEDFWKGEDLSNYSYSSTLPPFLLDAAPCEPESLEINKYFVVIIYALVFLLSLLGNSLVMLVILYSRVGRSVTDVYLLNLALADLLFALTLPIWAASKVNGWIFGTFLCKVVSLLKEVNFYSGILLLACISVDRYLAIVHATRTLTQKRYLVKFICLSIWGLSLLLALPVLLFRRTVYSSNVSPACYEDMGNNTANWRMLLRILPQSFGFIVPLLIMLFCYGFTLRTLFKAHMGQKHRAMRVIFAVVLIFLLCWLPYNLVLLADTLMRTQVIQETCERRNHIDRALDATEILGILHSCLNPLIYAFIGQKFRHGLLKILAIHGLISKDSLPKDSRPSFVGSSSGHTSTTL
How it was run: (§1)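 SPA binding on membranes from CHO cell lines expressing CXCR1 or CXCR2. Competition against radiolabeled human recombinant [125I]-IL-8 at 0.23nM. Values are the mean of three individual experiments.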

[2] = Plasma clearance in rat; format: ADME, organism-based
How it was run: (§2)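 Male Sprague–Dawley rats, n=3 per study, in an iv/po crossover design. Dosed in aqueous solution with 1% DMSO and up to 20% hydroxypropyl-beta-cyclodextrin, 4 and 8 µmol/kg for iv and po. Lateral tail vein blood sampling. Plasma drug measured by LC/MS/MS, lower limit of quantification >10ng/mL.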

[3] = molecular target: T2, C-X-C chemokine receptor type 1 (Homo sapiens, UniProt P25024); assay: Concentration required to inhibit [125I]-IL-8 binding towards C-X-C chemokine receptor type 1 of human expressed in CHO cells; format: cell-based; how it was run: as §1
T2 sequence (P25024 whole entry): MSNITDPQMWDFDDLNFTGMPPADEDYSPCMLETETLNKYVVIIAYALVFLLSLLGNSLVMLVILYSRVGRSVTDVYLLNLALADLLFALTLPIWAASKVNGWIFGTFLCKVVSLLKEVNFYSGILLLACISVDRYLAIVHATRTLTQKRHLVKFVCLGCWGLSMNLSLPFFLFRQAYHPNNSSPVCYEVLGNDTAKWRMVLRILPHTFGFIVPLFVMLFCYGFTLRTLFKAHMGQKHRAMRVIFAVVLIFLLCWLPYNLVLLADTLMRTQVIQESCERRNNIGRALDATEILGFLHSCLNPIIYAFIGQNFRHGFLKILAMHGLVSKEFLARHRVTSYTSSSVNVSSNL

[4] = Oral bioavailability in rat; format: ADME, organism-based; settings: in vivo; how it was run: as §2
[5] = pKa value was determined; format: physicochemical
How it was run: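 pKa calculated in silico, not measured experimentally.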

[6] = In vitro intrinsic clearance of urea in rat liver microsomes in presence of UDPGA; format: ADME, Microsome
How it was run: (§3)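 Rat or human liver microsomes at 0.5mg microsomal protein/mL, run with or without UDPGA. Final compound 0.5–1 µM. Substrate loss followed by LC/MS/MS over a 30-min incubation. CLint taken from the slope of substrate disappearance versus time.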

[7] = In vitro intrinsic clearance of urea in rat liver microsomes in absence of UDPGA; format: ADME, Microsome; how it was run: as §3
[8] = In vitro intrinsic clearance of urea in human liver microsomes in presence of UDPGA; format: ADME, Microsome; how it was run: as §3
[9] = In vitro intrinsic clearance of urea in human liver microsomes in absence of UDPGA; format: ADME, Microsome; how it was run: as §3

| SMILES | IC50 [1] [nM] | clearance [2] [mL/min/kg] | IC50 [3] [nM] | bioavailability [4] [%] | pKa [5] | CL [6] [ml min-1 g-1 liver] | CL [7] [ml min-1 g-1 liver] | CL [8] [ml min-1 g-1 liver] | CL [9] [ml min-1 g-1 liver] |
| --- | --- | --- | --- | --- | --- | --- | --- | --- | --- |
| CN(C)S(=O)(=O)c1c(Cl)ccc(NC(=O)Nc2ccccc2Br)c1O | 12 | 23.4 | 4320 | 100 | 6.19 |  |  |  |  |
| O=C(Nc1ccc(Cl)cc1O)Nc1ccccc1Br | 906 | 323 |  | 6.6 | 8.24 |  |  |  |  |
| NC(=O)c1c(Cl)ccc(NC(=O)Nc2ccccc2Br)c1O | 10 | 105 | 6040 | 3.6 | 7.11 | 5.3 | 1.5 | 1.5 | 0.74 |
| O=C(Nc1ccccc1Br)Nc1ccc(Cl)c(Cl)c1O | 63 | 73.6 | 13400 | 13 | 7.24 |  |  |  |  |
| NS(=O)(=O)c1c(Cl)ccc(NC(=O)Nc2ccccc2Br)c1O | 7 | 16.1 | 1370 | 86 | 6.12 | 5.3 | 1.5 | 1.5 | 0.74 |
| Cl.NCc1c(Cl)ccc(NC(=O)Nc2ccccc2Br)c1O | 114 | 104 | 30000 | 67 | 6.85 |  |  |  |  |

Reference: ChEMBL document CHEMBL1137097, “Discovery of potent and orally bioavailable N,N'-diarylurea antagonists for the CXCR2 chemokine receptor” (Bioorg Med Chem Lett, 2004)
